Where “and” joins values, the source holds several entries; their conditions need not be identical. Equal entries are not always repeated.
System: Fibroblast
Experiment: Multiplex assay against human fibroblast
Type: toxicity, cell-based
Method in brief: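 On a CQ1 microscope at 37°C and 5% CO2, live cells were imaged after compound addition. They had been stained at seeding with Hoechst33342, BioTracker Green Microtubule Cytoskeleton Dye, MitoTracker Red and Annexin V Alexa Fluor 680. CellPathfinder machine-learning gating assigned cells to Hoechst high-intensity objects or normal cells, normal cells to healthy, pyknosed or fragmented nuclei, and pyknosed cells to mitotic or apoptotic. Tubulin, mitochondrial-mass and membrane-permeability phenotypes are per cents of healthy-nucleus cells.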

[1] = 12 h, 1 µM, compound concentration 1 uM
[2] = 12 h, 10 µM, compound concentration 10 uM
[3] = 24 h, 1 µM, compound concentration 1 uM
[4] = 24 h, 10 µM, compound concentration 10 uM
[5] = 48 h, 1 µM, compound concentration 1 uM
[6] = 48 h, 10 µM, compound concentration 10 uM

Compound: CC(C)(C)c1cc(NC(=O)Nc2ccc(-c3cn4c(n3)sc3cc(OCCN5CCOCC5)ccc34)cc2)no1 [QUIZARTINIB]
- Population Apoptotic (%) [1]: 42% and 41%
- Population Fragmented Nuclei (%) [1]: 16% and 24%
- Population Healthy Nuclei (%) [1]: 65% and 52%
- Population Hoechst High Intensity Objects (%) [1]: 2%
- Population Membrane Permeable-Phenotype (%) [1]: 0% and 1%
- Population Mitochondria Different-Phenotype (%) [1]: 7% and 5%
- Population Mitotic Cells (%) [1]: 57% and 58%
- Population Normal (%) [1]: 97%
- Population Pyknosed Nuclei (%) [1]: 17% and 23%
- Population Tubulin-Different-Phenotype (%) [1]: 31% and 41%
- Total Cell Count [1]: 150 and 137
- Population Apoptotic (%) [2]: 43% and 48%
- Population Fragmented Nuclei (%) [2]: 34% and 35%
- Population Healthy Nuclei (%) [2]: 56% and 45%
- Population Hoechst High Intensity Objects (%) [2]: 3% and 5%
- Population Membrane Permeable-Phenotype (%) [2]: 0% and 5%
- Population Mitochondria Different-Phenotype (%) [2]: 10% and 5%
- Population Mitotic Cells (%) [2]: 56% and 51%
- Population Normal (%) [2]: 96% and 94%
- Population Pyknosed Nuclei (%) [2]: 8% and 18%
- Population Tubulin-Different-Phenotype (%) [2]: 75% and 70%
- Total Cell Count [2]: 190 and 162
- Population Apoptotic (%) [3]: 58% and 42%
- Population Fragmented Nuclei (%) [3]: 14% and 25%
- Population Healthy Nuclei (%) [3]: 72% and 61%
- Population Hoechst High Intensity Objects (%) [3]: 1% and 3%
- Population Membrane Permeable-Phenotype (%) [3]: 0% and 2%
- Population Mitochondria Different-Phenotype (%) [3]: 6%
- Population Mitotic Cells (%) [3]: 41% and 57%
- Population Normal (%) [3]: 98% and 96%
- Population Pyknosed Nuclei (%) [3]: 12% and 13%
- Population Tubulin-Different-Phenotype (%) [3]: 32% and 44%
- Total Cell Count [3]: 137 and 152
- Population Apoptotic (%) [4]: 75% and 39%
- Population Fragmented Nuclei (%) [4]: 33% and 40%
- Population Healthy Nuclei (%) [4]: 57% and 46%
- Population Hoechst High Intensity Objects (%) [4]: 1% and 4%
- Population Membrane Permeable-Phenotype (%) [4]: 0% and 1%
- Population Mitochondria Different-Phenotype (%) [4]: 21% and 10%
- Population Mitotic Cells (%) [4]: 25% and 60%
- Population Normal (%) [4]: 98% and 95%
- Population Pyknosed Nuclei (%) [4]: 8% and 13%
- Population Tubulin-Different-Phenotype (%) [4]: 71% and 70%
- Total Cell Count [4]: 190 and 179
- Population Apoptotic (%) [5]: 75% and 42%
- Population Fragmented Nuclei (%) [5]: 19% and 30%
- Population Healthy Nuclei (%) [5]: 71% and 60%
- Population Hoechst High Intensity Objects (%) [5]: 8% and 3%
- Population Membrane Permeable-Phenotype (%) [5]: 0% and 1%
- Population Mitochondria Different-Phenotype (%) [5]: 5% and 8%
- Population Mitotic Cells (%) [5]: 25% and 57%
- Population Normal (%) [5]: 91% and 96%
- Population Pyknosed Nuclei (%) [5]: 9%
- Population Tubulin-Different-Phenotype (%) [5]: 38% and 34%
- Total Cell Count [5]: 145 and 158
- Population Apoptotic (%) [6]: 79% and 60%
- Population Fragmented Nuclei (%) [6]: 30% and 44%
- Population Healthy Nuclei (%) [6]: 56% and 50%
- Population Hoechst High Intensity Objects (%) [6]: 7% and 3%
- Population Membrane Permeable-Phenotype (%) [6]: 0% and 2%
- Population Mitotic Cells (%) [6]: 20% and 40%
- Population Normal (%) [6]: 92% and 96%
- Population Pyknosed Nuclei (%) [6]: 13% and 5%
- Population Tubulin-Different-Phenotype (%) [6]: 74% and 59%
- Total Cell Count [6]: 195

Compound: Nc1nc(CC(=O)Nc2ccc(CCNC[C@H](O)c3ccccc3)cc2)cs1 [MIRABEGRON]
- Population Apoptotic (%) [1]: 53% and 31%
- Population Fragmented Nuclei (%) [1]: 19% and 27%
- Population Healthy Nuclei (%) [1]: 62% and 52%
- Population Hoechst High Intensity Objects (%) [1]: 5% and 4%
- Population Membrane Permeable-Phenotype (%) [1]: 0% and 9%
- Population Mitochondria Different-Phenotype (%) [1]: 6% and 12%
- Population Mitotic Cells (%) [1]: 46% and 68%
- Population Normal (%) [1]: 94% and 95%
- Population Pyknosed Nuclei (%) [1]: 18% and 19%
- Population Tubulin-Different-Phenotype (%) [1]: 25% and 46%
- Total Cell Count [1]: 164 and 189
- Population Apoptotic (%) [2]: 46% and 30%
- Population Fragmented Nuclei (%) [2]: 15% and 31%
- Population Healthy Nuclei (%) [2]: 75% and 41%
- Population Hoechst High Intensity Objects (%) [2]: 3% and 5%
- Population Membrane Permeable-Phenotype (%) [2]: 0% and 1%
- Population Mitochondria Different-Phenotype (%) [2]: 4% and 3%
- Population Mitotic Cells (%) [2]: 53% and 69%
- Population Normal (%) [2]: 96% and 94%
- Population Pyknosed Nuclei (%) [2]: 9% and 27%
- Population Tubulin-Different-Phenotype (%) [2]: 19% and 45%
- Total Cell Count [2]: 171 and 137
- Population Apoptotic (%) [3]: 59% and 58%
- Population Fragmented Nuclei (%) [3]: 17% and 27%
- Population Healthy Nuclei (%) [3]: 64% and 57%
- Population Hoechst High Intensity Objects (%) [3]: 5%
- Population Membrane Permeable-Phenotype (%) [3]: 1% and 9%
- Population Mitochondria Different-Phenotype (%) [3]: 4% and 7%
- Population Mitotic Cells (%) [3]: 40% and 41%
- Population Normal (%) [3]: 94%
- Population Pyknosed Nuclei (%) [3]: 18% and 14%
- Population Tubulin-Different-Phenotype (%) [3]: 28% and 45%
- Total Cell Count [3]: 156 and 179
- Population Apoptotic (%) [4]: 53% and 55%
- Population Fragmented Nuclei (%) [4]: 15% and 29%
- Population Healthy Nuclei (%) [4]: 75% and 48%
- Population Hoechst High Intensity Objects (%) [4]: 2% and 4%
- Population Membrane Permeable-Phenotype (%) [4]: 0% and 4%
- Population Mitochondria Different-Phenotype (%) [4]: 4% and 6%
- Population Mitotic Cells (%) [4]: 46% and 44%
- Population Normal (%) [4]: 97% and 95%
- Population Pyknosed Nuclei (%) [4]: 8% and 21%
- Population Tubulin-Different-Phenotype (%) [4]: 24% and 44%
- Total Cell Count [4]: 181 and 131
- Population Apoptotic (%) [5]: 76% and 50%
- Population Fragmented Nuclei (%) [5]: 23% and 40%
- Population Healthy Nuclei (%) [5]: 60% and 52%
- Population Hoechst High Intensity Objects (%) [5]: 7% and 2%
- Population Membrane Permeable-Phenotype (%) [5]: 2% and 4%
- Population Mitochondria Different-Phenotype (%) [5]: 6% and 10%
- Population Mitotic Cells (%) [5]: 23% and 50%
- Population Normal (%) [5]: 92% and 97%
- Population Pyknosed Nuclei (%) [5]: 15% and 7%
- Population Tubulin-Different-Phenotype (%) [5]: 28% and 32%
- Total Cell Count [5]: 176 and 195
- Population Apoptotic (%) [6]: 64% and 75%
- Population Fragmented Nuclei (%) [6]: 18% and 39%
- Population Healthy Nuclei (%) [6]: 74% and 48%
- Population Hoechst High Intensity Objects (%) [6]: 4% and 3%
- Population Membrane Permeable-Phenotype (%) [6]: 0% and 6%
- Population Mitochondria Different-Phenotype (%) [6]: 4% and 6%
- Population Mitotic Cells (%) [6]: 35% and 25%
- Population Normal (%) [6]: 95% and 96%
- Population Pyknosed Nuclei (%) [6]: 7% and 12%
- Population Tubulin-Different-Phenotype (%) [6]: 21% and 51%
- Total Cell Count [6]: 194 and 132

Source: ChEMBL document CHEMBL5724801, “EUbOPEN Chemogenomics Library - Multiplex” (2024)
